From ChEMBL document CHEMBL3763060, “Synthesis and evaluation of analogs of the phenylpyridazinone NPD-001 as potent trypanosomal TbrPDEB1 phosphodiesterase inhibitors and in vitro trypanocidals” (Bioorg Med Chem, 2016)
Converted amounts (≈) assume the structure as drawn.

Assays:
[1] = tested on: Trypanosoma brucei brucei; experiment: Antitrypanosomal activity against suramin-sensitive Trypanosoma brucei brucei Squib427 assessed as inhibition of parasite growth; format: functional, organism-based
Method in brief: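 Bloodstream-form trypomastigotes of Squib-427 were grown at 37 °C and 5% CO₂ in Hirumi-9 medium with 10% FCS. Compounds came from 20 mM DMSO stocks, pre-diluted 2- or 4-fold serially in DMSO, then diluted in demineralized water; final DMSO was <1%. Results were reported as −logEC₅₀ with n = 2.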

[2] = Cytotoxicity against human MRC5 cells assessed as growth inhibition; format: cell-based
Method in brief: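 MRC-5 fibroblasts were grown at 37 °C and 5% CO₂ in Hirumi-9 medium with 10% FCS. Compounds came from 20 mM DMSO stocks, serially pre-diluted 2- or 4-fold in DMSO, then in demineralized water; final DMSO was <1%. Results were reported as −logCC₅₀ with n = 2.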

[3] = Selectivity index, ratio of CC50 for human MRC5 cells to EC50 for suramin-sensitive Trypanosoma brucei brucei Squib427; format: toxicity, cell-based; conditions: read-out: Ratio CC50/EC50
Method in brief: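 The index was calculated as CC₅₀ in MRC-5 fibroblasts divided by EC₅₀ against T. b. brucei. Both came from parallel assays in Hirumi-9 medium with 10% FCS at 37 °C and 5% CO₂, each n = 2.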

[4] = target: T1, Class 1 phosphodiesterase PDEB1 (Trypanosoma brucei, UniProt Q8WQX9); experiment: Inhibition of recombinant Trypanosoma brucei PDEB1 using [3H]-cAMP as substrate after 15 mins by scintillation proximity assay
T1 sequence (Q8WQX9 whole entry): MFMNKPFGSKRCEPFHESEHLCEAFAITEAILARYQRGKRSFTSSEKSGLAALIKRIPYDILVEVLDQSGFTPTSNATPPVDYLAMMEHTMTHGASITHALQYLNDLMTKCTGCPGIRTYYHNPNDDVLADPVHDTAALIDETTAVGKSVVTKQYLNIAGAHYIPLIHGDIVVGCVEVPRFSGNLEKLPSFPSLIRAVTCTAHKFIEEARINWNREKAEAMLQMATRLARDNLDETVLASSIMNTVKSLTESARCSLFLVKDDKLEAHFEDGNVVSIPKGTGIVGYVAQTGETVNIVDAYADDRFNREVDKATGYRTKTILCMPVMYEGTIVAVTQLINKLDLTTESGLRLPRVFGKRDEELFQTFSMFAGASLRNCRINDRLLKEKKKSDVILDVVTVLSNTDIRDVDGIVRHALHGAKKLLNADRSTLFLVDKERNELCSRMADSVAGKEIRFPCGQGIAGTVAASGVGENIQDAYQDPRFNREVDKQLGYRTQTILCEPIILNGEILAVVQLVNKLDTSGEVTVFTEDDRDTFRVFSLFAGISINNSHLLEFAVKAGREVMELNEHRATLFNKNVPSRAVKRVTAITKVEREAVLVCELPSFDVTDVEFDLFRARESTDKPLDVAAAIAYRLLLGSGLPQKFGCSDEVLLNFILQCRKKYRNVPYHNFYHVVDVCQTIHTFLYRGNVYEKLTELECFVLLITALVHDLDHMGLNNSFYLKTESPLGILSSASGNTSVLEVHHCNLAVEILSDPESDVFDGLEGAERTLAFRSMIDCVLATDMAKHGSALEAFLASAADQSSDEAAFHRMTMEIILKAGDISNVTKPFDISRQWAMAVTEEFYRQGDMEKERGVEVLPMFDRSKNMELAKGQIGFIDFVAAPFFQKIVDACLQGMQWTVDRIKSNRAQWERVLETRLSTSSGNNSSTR
Method in brief: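 Inhibition of TbrPDEB1-mediated [³H]-cAMP hydrolysis was read by scintillation proximity assay. Each analog was run in at least two independent experiments.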

[5] = target: T2, 3',5'-cyclic-AMP phosphodiesterase 4B (Homo sapiens, UniProt Q07343); experiment: Inhibition of full length human recombinant PDE4B1 using [3H]-cAMP as substrate by scintillation proximity assay
T2 sequence (Q07343 whole entry): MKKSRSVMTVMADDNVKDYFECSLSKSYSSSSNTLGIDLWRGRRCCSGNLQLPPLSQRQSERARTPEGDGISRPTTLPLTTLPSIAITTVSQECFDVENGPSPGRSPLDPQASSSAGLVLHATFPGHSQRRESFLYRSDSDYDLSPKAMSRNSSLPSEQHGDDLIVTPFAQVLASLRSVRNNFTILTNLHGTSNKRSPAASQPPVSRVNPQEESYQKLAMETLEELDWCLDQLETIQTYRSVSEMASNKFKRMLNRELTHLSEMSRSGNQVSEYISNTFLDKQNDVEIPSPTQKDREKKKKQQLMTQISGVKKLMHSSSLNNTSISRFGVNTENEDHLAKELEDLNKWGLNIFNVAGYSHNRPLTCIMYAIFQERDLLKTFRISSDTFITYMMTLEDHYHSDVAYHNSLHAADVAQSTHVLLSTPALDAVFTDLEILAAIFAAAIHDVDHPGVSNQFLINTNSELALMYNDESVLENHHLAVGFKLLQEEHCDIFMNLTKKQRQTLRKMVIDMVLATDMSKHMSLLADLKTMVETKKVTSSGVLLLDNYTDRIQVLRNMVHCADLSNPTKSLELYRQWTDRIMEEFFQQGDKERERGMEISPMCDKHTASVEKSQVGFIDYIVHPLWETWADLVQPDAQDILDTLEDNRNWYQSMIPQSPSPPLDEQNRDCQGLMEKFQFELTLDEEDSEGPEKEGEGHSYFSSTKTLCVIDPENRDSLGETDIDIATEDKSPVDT

[6] = Selectivity ratio of IC50 for Trypanosoma brucei recombinant PDEB1 to IC50 for full length human recombinant PDE4B1
[7] = Solubility of compound in 0.05 M phosphate buffer at pH 7.4; format: physicochemical
[8] = Inhibition of Trypanosoma brucei PDEB2 using [3H]-cAMP as substrate after 15 mins by scintillation proximity assay
Trypanosoma brucei = experiment: Antitrypanosomal activity against Trypanosoma brucei assessed as inhibition of parasite growth after 48 hrs by resazurin assay; format: functional, organism-based
[9] = target: cGMP-specific 3',5'-cyclic phosphodiesterase (Homo sapiens, UniProt O76074); experiment: Inhibition of full length human recombinant PDE5A1 using [3H]-cGMP as substrate by scintillation proximity assay
Method in brief: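 Radiolabelled cGMP substrate at 0.5 (final assay level). Scintillation proximity read-out of the full-length recombinant enzyme's hydrolytic activity, run in the presence of test compounds.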

[10] = target: 3',5'-cyclic-AMP phosphodiesterase 4D (Homo sapiens, UniProt Q08499); experiment: Inhibition of full length human recombinant PDE4D3 using [3H]-cAMP as substrate by scintillation proximity assay
3',5'-cyclic-AMP phosphodiesterase 4D, sequence (Q08499 whole entry): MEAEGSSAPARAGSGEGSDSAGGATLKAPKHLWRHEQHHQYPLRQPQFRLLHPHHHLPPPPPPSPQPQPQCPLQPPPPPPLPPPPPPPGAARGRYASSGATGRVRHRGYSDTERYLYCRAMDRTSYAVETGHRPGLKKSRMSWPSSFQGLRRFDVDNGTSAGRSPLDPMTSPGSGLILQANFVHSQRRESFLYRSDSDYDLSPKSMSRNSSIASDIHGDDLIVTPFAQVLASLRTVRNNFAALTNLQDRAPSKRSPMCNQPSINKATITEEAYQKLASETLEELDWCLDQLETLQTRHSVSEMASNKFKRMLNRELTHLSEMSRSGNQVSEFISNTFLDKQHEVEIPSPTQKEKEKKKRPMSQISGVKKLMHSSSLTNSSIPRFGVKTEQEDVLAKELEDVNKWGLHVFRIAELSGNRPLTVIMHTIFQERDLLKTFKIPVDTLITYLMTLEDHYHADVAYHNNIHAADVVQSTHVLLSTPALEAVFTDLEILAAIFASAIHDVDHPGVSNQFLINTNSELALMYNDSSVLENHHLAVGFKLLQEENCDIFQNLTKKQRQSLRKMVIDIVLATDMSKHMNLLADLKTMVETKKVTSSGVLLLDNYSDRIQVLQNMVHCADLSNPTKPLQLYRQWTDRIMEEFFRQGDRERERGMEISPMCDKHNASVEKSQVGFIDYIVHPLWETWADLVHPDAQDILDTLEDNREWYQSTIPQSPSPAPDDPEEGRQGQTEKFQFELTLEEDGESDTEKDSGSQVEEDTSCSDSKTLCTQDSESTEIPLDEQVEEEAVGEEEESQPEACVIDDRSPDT

[11] = target: Dual specificity calcium/calmodulin-dependent 3',5'-cyclic nucleotide phosphodiesterase 1B (Homo sapiens, UniProt Q01064); experiment: Inhibition of full length human recombinant PDE1B1 using [3H]-cAMP as substrate by scintillation proximity assay
[12] = target: Dual 3',5'-cyclic-AMP and -GMP phosphodiesterase 11A (Homo sapiens, UniProt Q9HCR9); experiment: Inhibition of full length human recombinant PDE11A4 using [3H]-cAMP as substrate by scintillation proximity assay
Dual 3',5'-cyclic-AMP and -GMP phosphodiesterase 11A, sequence (Q9HCR9 whole entry): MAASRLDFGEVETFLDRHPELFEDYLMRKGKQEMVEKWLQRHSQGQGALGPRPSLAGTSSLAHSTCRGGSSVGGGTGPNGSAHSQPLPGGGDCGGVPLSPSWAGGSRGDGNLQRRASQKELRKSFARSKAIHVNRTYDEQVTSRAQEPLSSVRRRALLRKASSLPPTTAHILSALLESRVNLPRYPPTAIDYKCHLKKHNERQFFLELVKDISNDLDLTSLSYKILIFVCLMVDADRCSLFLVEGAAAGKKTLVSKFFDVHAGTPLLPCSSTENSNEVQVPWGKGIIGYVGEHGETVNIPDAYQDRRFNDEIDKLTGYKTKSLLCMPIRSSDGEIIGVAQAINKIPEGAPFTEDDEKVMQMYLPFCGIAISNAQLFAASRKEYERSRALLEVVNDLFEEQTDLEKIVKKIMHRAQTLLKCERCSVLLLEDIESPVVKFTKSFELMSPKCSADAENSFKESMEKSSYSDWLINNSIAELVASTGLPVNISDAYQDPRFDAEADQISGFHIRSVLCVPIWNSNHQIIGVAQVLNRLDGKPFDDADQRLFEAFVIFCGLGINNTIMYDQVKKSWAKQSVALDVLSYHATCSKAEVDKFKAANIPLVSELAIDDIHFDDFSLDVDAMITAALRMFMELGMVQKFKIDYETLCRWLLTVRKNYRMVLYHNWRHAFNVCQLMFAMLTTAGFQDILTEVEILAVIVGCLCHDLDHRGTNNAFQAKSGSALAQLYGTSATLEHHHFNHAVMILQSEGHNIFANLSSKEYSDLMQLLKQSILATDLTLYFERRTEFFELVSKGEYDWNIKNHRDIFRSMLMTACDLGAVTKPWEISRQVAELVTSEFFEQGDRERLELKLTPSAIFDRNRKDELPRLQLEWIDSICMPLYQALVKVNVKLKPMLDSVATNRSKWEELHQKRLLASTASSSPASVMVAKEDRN

[13] = target: cAMP and cAMP-inhibited cGMP 3',5'-cyclic phosphodiesterase 10A (Homo sapiens, UniProt Q9Y233); experiment: Inhibition of full length human recombinant PDE10A using [3H]-cAMP as substrate by scintillation proximity assay
[14] = target: High affinity 3',5'-cyclic-AMP phosphodiesterase 7A (Homo sapiens, UniProt Q13946); experiment: Inhibition of full length human recombinant PDE7A1 using [3H]-cAMP as substrate by scintillation proximity assay
[15] = target: High affinity cGMP-specific 3',5'-cyclic phosphodiesterase 9A (Homo sapiens, UniProt O76083); experiment: Inhibition of full length human recombinant PDE9A3 using [3H]-cAMP as substrate by scintillation proximity assay
High affinity cGMP-specific 3',5'-cyclic phosphodiesterase 9A, sequence (O76083 whole entry): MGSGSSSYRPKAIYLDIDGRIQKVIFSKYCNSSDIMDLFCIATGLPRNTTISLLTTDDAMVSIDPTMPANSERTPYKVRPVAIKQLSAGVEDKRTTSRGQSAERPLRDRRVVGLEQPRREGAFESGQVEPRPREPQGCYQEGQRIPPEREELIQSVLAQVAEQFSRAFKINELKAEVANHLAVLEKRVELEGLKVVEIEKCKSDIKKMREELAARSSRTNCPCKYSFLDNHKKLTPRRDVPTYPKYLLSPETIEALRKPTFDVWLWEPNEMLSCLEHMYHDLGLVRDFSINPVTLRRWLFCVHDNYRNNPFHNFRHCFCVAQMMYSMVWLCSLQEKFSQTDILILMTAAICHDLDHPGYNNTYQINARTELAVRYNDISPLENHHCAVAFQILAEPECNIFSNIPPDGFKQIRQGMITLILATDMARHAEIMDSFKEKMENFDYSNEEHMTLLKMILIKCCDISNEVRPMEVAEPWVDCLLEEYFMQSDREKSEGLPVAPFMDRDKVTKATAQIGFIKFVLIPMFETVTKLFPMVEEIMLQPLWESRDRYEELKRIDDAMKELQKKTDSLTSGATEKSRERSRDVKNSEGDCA

[16] = target: High affinity cAMP-specific and IBMX-insensitive 3',5'-cyclic phosphodiesterase 8B (Homo sapiens, UniProt O95263); experiment: Inhibition of full length human recombinant PDE8B using [3H]-cAMP as substrate by scintillation proximity assay
High affinity cAMP-specific and IBMX-insensitive 3',5'-cyclic phosphodiesterase 8B, sequence (O95263 whole entry): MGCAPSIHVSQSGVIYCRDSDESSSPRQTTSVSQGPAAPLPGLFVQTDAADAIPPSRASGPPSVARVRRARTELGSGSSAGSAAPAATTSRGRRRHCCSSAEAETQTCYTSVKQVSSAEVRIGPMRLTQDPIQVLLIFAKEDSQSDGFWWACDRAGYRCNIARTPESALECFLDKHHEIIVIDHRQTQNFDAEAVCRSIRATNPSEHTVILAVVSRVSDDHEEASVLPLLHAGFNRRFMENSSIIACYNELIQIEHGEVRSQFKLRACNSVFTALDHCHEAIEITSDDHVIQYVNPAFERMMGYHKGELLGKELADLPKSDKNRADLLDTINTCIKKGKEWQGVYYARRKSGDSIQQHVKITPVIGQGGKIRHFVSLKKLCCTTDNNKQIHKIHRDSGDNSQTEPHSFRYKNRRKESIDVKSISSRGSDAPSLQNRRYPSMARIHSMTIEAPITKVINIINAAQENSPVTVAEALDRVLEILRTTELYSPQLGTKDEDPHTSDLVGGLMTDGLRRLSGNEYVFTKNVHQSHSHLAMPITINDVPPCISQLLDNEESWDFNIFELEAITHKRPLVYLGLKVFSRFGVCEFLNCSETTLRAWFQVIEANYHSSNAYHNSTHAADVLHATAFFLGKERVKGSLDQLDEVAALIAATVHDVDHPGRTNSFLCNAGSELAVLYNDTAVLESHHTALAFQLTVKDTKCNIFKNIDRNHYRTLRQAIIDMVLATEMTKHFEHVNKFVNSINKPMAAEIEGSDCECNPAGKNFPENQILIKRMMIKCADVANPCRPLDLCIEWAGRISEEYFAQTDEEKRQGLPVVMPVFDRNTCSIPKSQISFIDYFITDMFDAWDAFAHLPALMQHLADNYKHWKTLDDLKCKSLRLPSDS

[17] = Inhibition of full length human recombinant PDE3A1 using [3H]-cAMP as substrate by scintillation proximity assay
[18] = target: cGMP-dependent 3',5'-cyclic phosphodiesterase (Homo sapiens, UniProt O00408); experiment: Inhibition of full length human recombinant PDE2A3 using [3H]-cAMP as substrate by scintillation proximity assay
cGMP-dependent 3',5'-cyclic phosphodiesterase, sequence (O00408 whole entry): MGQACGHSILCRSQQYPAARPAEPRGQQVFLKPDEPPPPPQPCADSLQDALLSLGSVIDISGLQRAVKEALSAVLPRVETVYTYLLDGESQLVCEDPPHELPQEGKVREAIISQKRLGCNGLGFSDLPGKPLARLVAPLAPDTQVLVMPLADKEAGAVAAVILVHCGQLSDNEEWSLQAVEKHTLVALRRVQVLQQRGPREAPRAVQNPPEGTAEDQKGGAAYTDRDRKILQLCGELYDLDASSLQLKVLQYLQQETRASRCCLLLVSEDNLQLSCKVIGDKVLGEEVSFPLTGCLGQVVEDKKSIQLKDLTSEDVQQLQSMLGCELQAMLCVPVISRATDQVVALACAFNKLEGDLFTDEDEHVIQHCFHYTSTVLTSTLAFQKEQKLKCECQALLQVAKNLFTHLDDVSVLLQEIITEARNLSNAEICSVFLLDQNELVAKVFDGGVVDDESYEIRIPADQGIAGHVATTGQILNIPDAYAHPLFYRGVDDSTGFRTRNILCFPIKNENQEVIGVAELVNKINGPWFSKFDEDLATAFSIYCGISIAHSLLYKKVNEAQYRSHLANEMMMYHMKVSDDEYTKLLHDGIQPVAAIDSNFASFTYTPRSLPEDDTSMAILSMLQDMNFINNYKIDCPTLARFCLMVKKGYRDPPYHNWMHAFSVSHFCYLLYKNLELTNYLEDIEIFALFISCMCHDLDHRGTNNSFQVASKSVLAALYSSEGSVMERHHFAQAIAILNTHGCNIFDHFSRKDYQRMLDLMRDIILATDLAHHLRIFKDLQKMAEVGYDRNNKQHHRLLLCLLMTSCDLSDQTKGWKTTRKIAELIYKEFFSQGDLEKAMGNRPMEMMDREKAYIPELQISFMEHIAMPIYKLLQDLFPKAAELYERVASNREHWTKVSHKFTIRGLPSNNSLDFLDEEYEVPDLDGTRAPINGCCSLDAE

[19] = target: T2, 3',5'-cyclic-AMP phosphodiesterase 4B; experiment: Inhibition of full length human recombinant PDE4B2 using [3H]-cAMP as substrate by scintillation proximity assay

SMILES	EC50 [1] [nM]	IC50 [4] [nM]	IC50 [5] [nM]	CC50 [2] [nM]	selectivity ratio [3]	further results
COc1ccc(C2=NN(C3CCCCCC3)C(=O)[C@@H]3CC=CC[C@H]23)cc1OCc1ccncc1 (racemic)	1260	158	–	15800	12.6	–
COc1ccc(C2=NN(C3CCCCCC3)C(=O)[C@@H]3CC=CC[C@H]23)cc1 (racemic)	–	3980	–	–	–	–
COc1ccc(C2=NNC(=O)[C@@H]3CC=CC[C@H]23)cc1OC (racemic)	–	12600	–	–	–	–
COc1ccc(-c2nn(C3CCCCCC3)c(=O)c3ccccc23)cc1OC	–	> 10000	–	–	–	–
COCCOc1cc(C2=NN(C3CCCCCC3)C(=O)[C@@H]3CC=CC[C@H]23)ccc1OC (racemic)	794	79.4	–	25100	32	–
COc1ccc(C2=NN(C3CCCCCC3)C(=O)[C@@H]3CC=CC[C@H]23)cc1OCCCCOc1ccc(C(=O)O)cc1 (racemic)	–	316	0.316	–	–	Ratio IC50 [6]: 1000
COc1ccc(C2=NN(C3CCCCCC3)C(=O)[C@@H]3CC=CC[C@H]23)cc1OCCc1ccc(N(C)C)cc1 (racemic)	1000	63.1	–	> 63100	> 63	–
COc1ccc(C2=NN(C3CCCCCC3)C(=O)[C@@H]3CC=CC[C@H]23)cc1OCCCCOc1ccc(-c2nnn[nH]2)cc1 (racemic)	20	–	0.631	6310	–	IC50 [8]: 3 nM; pIC50 [8]: 8.5; IC50 (Trypanosoma brucei): 80 nM; IC50 [9]: 2000 nM; IC50 [10]: 0.631 nM; IC50 [11]: 3980 nM; IC50 [12]: 2000 nM; solubility [7]: 75 µM (≈ 43.9 µg/mL); IC50 [13]: 501 nM; IC50 [14]: 3160 nM; IC50 [15]: > 10000 nM; IC50 [16]: 3980 nM; pIC50 [17]: 6.9; IC50 [18]: 6310 nM; IC50 [19]: 0.501 nM
COc1ccc(C2=NN(C3CCCCCC3)C(=O)[C@@H]3CC=CC[C@H]23)cc1OCCCCCc1ccccc1 (racemic)	5010	63.1	–	> 63100	> 13	–
COc1ccc(C2=NN(C3CCCCCC3)C(=O)[C@@H]3CC=CC[C@H]23)cc1OCc1cccc(OC)c1OC (racemic)	1580	79.4	–	3980	2.5	–

More lines, in order of falling IC50 [4], values ahead:

EC50 [1] [nM]	IC50 [4] [nM]	IC50 [5] [nM]	SMILES	CC50 [2] [nM]	selectivity ratio [3]	further results
–	100000	–	COc1cccc(C2=NN(C3CCCCCC3)C(=O)[C@@H]3CC=CC[C@H]23)c1 (racemic)	–	–	–
–	10000	–	COc1ccc(C2=NN(C3CCCCCC3)C(=O)CC2)cc1OC	–	–	–
–	2000	–	COc1ccc(C2=NN(C(C)C)C(=O)[C@@H]3CCCC[C@H]23)cc1OC (racemic)	–	–	–
–	1580	–	COc1ccc(C2=NN(C3CCCCCC3)C(=O)[C@@H]3CCCC[C@H]23)cc1OC (racemic)	–	–	–
–	316	0.631	COc1ccc(C2=NN(C3CCCCCC3)C(=O)[C@@H]3CC=CC[C@H]23)cc1OC (racemic)	–	–	Ratio IC50 [6]: 501
1000	126	–	COc1cc(COc2cc(C3=NN(C4CCCCCC4)C(=O)[C@@H]4CC=CC[C@H]34)ccc2OC)cc(OC)c1 (racemic)	12600	12.6	–
2000	100	–	COc1ccc(C2=NN(C3CCCCCC3)C(=O)[C@@H]3CC=CC[C@H]23)cc1OCCO (racemic)	31600	16	–
–	100	–	COc1ccc(C2=NN(C3CCCCCC3)C(=O)[C@@H]3CC=CC[C@H]23)cc1OCc1ccccn1 (racemic)	–	–	–
1260	63.1	–	COc1ccc(CCOc2cc(C3=NN(C4CCCCCC4)C(=O)[C@@H]4CC=CC[C@H]34)ccc2OC)cc1 (racemic)	> 63100	> 50	–
200	15.8	1.58	COc1ccc(C2=NN(C3CCCCCC3)C(=O)[C@@H]3CC=CC[C@H]23)cc1OCCCCn1cnc2ncncc21 (racemic)	39800	200	Ratio IC50 [6]: 10
1000	12.6	0.2	COc1ccc(C2=NN(C3CCCCCC3)C(=O)[C@@H]3CC=CC[C@H]23)cc1OCCCCOc1ccc(-n2ccnc2)cc1 (racemic)	39800	40	Ratio IC50 [6]: 63
501	10	0.631	COc1ccc(C2=NN(C3CCCCCC3)C(=O)[C@@H]3CC=CC[C@H]23)cc1OCCCCOc1ccc(-c2nnnn2C)cc1 (racemic)	> 63100	> 125	solubility [7]: < 2 µM; Ratio IC50 [6]: 16
251	3.16	0.501	COc1ccc(C2=NN(C3CCCCCC3)C(=O)[C@@H]3CC=CC[C@H]23)cc1OCCCCOc1ccc(-c2nnn(C)n2)cc1 (racemic)	> 63100	> 251	solubility [7]: < 2 µM; Ratio IC50 [6]: 6
